Measured values reported in ChEMBL document CHEMBL1817563, “Novel aminopeptidase N (APN/CD13) inhibitors derived from chloramphenicol amine” (Bioorg Med Chem, 2011).

Assays:
[1] = biological target: 72 kDa type IV collagenase (Homo sapiens, UniProt P08253); assay: Inhibition of human MMP-2 after 30 mins by spectrophotometry
Outline: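 MMP-2 was incubated with synthetic substrate and inhibitor in 50 mM sodium borate, pH 8.5, for 30 min at 37 °C. TNBS (0.03%, m/v) was then added for 20 min at room temperature. Absorbance was read at 450 nm. IC50 is the mean ± standard deviation of triplicate experiments.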

[2] = Selectivity ratio of IC50 for MMP-2 to IC50 for pig kidney microsomal APN
[3] = test system: HL-60; assay: Antiproliferative activity against human HL60 cells expressing high levels of APN after 48 hrs by MTT assay; format: functional, cell-based; conditions: HL-60, 48 h
Outline: (§1)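 Cells kept in RPMI1640 plus 10% FBS at 37 °C, 5% CO2. Seeded 1×10^4/well and grown 4 h before inhibitors were added over a range of concentrations. After 48 h exposure, MTT (0.5 mg/mL) was added and the formazan dissolved in DMSO. Read-out was OD at 570 nm.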

[4] = biological target: Aminopeptidase N (Homo sapiens, UniProt P15144); assay: Inhibition of APN in human HL60 cells assessed as hydrolysis of L-Leu-p-nitroanilide by spectrophotometry; format: cell-based, HL-60
Sequence of Aminopeptidase N (Homo sapiens, UniProt P15144) (P15144 whole entry): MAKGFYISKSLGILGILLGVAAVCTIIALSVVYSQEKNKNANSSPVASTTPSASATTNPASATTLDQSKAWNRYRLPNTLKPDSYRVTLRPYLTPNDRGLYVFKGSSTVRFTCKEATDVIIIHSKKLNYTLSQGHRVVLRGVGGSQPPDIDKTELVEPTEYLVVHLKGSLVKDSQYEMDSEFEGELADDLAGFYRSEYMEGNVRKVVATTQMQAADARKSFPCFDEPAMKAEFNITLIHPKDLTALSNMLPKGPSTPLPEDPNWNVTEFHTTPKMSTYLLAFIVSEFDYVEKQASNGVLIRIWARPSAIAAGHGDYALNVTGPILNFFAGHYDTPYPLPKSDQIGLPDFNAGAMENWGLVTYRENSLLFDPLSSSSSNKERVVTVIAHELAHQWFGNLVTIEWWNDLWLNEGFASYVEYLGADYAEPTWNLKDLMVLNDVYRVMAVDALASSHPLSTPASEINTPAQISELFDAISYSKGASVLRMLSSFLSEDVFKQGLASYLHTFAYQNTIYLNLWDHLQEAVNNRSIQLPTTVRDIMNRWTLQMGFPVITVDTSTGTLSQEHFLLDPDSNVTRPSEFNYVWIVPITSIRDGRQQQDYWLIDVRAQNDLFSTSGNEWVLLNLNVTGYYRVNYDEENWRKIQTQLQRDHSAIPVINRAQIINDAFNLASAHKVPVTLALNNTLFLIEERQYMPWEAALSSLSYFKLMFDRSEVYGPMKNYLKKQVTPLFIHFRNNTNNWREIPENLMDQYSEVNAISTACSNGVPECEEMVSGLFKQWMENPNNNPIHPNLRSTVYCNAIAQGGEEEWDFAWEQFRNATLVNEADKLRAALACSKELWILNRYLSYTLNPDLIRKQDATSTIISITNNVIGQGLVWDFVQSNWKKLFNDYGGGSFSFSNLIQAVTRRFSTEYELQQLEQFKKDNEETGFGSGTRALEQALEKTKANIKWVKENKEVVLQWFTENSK
Outline: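 Intact HL-60 cells suspended in PBS (1×10^5/well) served as the enzyme source, with L-Leu-p-nitroanilide as substrate. Cells were incubated at 37 °C with a range of inhibitor concentrations. Values are means of three independent experiments.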

[5] = biological target: T1, Aminopeptidase N (Sus scrofa, UniProt P15145); assay: Inhibition of pig kidney microsomal APN assessed as hydrolysis of L-Leu-p-nitroanilide after 1 hr by spectrophotometry
T1 sequence (P15145 whole entry): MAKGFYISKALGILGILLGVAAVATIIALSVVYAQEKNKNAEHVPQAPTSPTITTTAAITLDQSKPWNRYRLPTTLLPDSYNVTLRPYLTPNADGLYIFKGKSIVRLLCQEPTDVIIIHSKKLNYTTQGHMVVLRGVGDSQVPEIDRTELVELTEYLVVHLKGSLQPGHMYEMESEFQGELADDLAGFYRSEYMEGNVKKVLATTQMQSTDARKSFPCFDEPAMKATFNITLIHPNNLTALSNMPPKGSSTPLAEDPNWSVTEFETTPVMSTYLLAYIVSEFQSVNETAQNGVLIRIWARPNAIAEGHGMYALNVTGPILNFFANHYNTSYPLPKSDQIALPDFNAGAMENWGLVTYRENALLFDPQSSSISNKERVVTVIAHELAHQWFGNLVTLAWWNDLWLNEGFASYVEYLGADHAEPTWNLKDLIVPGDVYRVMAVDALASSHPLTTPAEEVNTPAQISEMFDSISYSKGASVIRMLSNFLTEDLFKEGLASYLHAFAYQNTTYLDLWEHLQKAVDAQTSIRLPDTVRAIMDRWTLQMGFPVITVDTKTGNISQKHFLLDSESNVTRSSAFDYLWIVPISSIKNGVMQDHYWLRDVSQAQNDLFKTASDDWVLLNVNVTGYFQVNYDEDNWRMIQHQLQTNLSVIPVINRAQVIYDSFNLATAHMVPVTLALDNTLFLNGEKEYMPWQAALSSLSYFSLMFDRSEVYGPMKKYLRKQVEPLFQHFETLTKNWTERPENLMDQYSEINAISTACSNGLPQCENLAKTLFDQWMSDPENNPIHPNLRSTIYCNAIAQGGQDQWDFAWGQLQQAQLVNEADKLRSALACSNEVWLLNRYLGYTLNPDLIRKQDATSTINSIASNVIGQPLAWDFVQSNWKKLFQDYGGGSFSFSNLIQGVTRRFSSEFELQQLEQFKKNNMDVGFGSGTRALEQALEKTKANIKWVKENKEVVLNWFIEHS
Outline: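 Porcine kidney microsomal aminopeptidase in 50 mM PBS, pH 7.2, with L-Leu-p-nitroanilide as substrate. Incubated with a range of inhibitor concentrations at 37 °C. Triplicate experiments, reported as mean ± standard deviation.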

[6] = test system: MDA-MB-231; assay: Antiproliferative activity against human MDA-MB-231 cells expressing low levels of APN after 48 hrs by MTT assay; format: functional, cell-based; conditions: MDA-MB-231, 48 h; outline: as §1

Sequence of 72 kDa type IV collagenase (P08253 whole entry): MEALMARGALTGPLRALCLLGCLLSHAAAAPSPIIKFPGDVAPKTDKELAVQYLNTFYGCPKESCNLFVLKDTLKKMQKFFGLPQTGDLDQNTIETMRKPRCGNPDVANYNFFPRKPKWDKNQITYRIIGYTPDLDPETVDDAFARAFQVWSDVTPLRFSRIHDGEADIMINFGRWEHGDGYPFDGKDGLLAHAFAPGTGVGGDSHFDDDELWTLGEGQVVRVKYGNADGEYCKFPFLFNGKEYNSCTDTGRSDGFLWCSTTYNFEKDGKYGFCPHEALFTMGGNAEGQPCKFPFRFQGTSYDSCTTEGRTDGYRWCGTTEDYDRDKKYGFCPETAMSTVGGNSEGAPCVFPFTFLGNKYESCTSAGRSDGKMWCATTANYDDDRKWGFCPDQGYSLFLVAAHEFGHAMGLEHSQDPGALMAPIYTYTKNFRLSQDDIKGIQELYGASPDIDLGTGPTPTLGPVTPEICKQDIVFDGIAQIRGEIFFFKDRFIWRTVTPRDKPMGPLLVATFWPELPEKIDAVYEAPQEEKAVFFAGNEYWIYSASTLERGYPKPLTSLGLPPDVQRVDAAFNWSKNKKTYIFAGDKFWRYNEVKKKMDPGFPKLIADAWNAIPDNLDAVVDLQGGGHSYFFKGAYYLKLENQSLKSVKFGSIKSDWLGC

Compound | IC50 [1] | Ratio IC50 [2] | IC50 [3] | IC50 [4] | IC50 [5] | IC50 [6]
CC(C)C[C@H](N)C(=O)N[C@H](Cc1ccccc1)C(=O)NC[C@H](N)[C@@H](O)c1ccc([N+](=O)[O-])cc1 | 173 µM | 19.2 | 2150 µM | 290 µM | 9.4 µM | 1320 µM
NC[C@H](O)C(=O)N[C@H](Cc1ccccc1)C(=O)NC[C@H](N)[C@@H](O)c1ccc([N+](=O)[O-])cc1 | 40.6 µM | 6.3 | 2040 µM | 66.3 µM | 6.5 µM | 4130 µM
CC(C)C[C@H](N)C(=O)NC[C@H](N)[C@@H](O)c1ccc(I)cc1 | 120 µM | 3.9 | – | – | 30.6 µM | –
NC[C@H](N)[C@@H](O)c1ccc([N+](=O)[O-])cc1 | > 1000 µM | > 1.1 | – | – | 894 µM | –
N[C@@H](Cc1ccc(O)cc1)C(=O)NC[C@H](N)[C@@H](O)c1ccc(I)cc1 | 42.2 µM | 2 | – | – | 21.6 µM | –
N[C@H](Cc1ccccc1)C(=O)NC[C@H](N)[C@@H](O)c1ccc([N+](=O)[O-])cc1 | 67.4 µM | 1.6 | – | – | 42.2 µM | –
CC(C)C[C@H](N)C(=O)NC[C@H](N)[C@@H](O)c1ccc(N)cc1 | 119 µM | 1.9 | – | – | 63.2 µM | –
N[C@@H](CO)C(=O)NC[C@H](N)[C@@H](O)c1ccc([N+](=O)[O-])cc1 | 331 µM | 0.8 | – | – | 423 µM | –
NCCCC[C@H](N)C(=O)NC[C@H](N)[C@@H](O)c1ccc(N)cc1 | 157 µM | 1.2 | – | – | 136 µM | –
CC(C)C[C@H](NC(=O)[C@@H](O)CN)C(=O)NC[C@H](N)[C@@H](O)c1ccc([N+](=O)[O-])cc1 | 83.9 µM | 4.2 | – | – | 19.6 µM | –
N[C@H](Cc1ccccc1)C(=O)N[C@H](Cc1ccccc1)C(=O)NC[C@H](N)[C@@H](O)c1ccc([N+](=O)[O-])cc1 | 44.1 µM | 0.3 | – | – | 134 µM | –
N[C@@H](CNC(=O)[C@@H]1Cc2ccc(O)cc2CN1)[C@@H](O)c1ccc([N+](=O)[O-])cc1 | > 1000 µM | > 2.3 | – | – | 441 µM | –
CC(C)C[C@H](N)C(=O)N[C@H](Cc1ccccc1)C(=O)NC[C@H](N)[C@@H](O)c1ccc(N)cc1 | 134 µM | 22.3 | 1340 µM | 39.4 µM | 6.1 µM | 3650 µM
CC(C)C[C@H](NC(=O)[C@@H](O)[C@H](N)Cc1ccccc1)C(=O)O [UBENIMEX] | 120 µM | – | – | – | – | 5080 µM
N[C@H](Cc1ccccc1)C(=O)N[C@@H](CO)C(=O)NC[C@H](N)[C@@H](O)c1ccc([N+](=O)[O-])cc1 | 110 µM | 5 | – | – | 21.6 µM | –
CC(C)C[C@H](NC(=O)[C@H](N)Cc1ccccc1)C(=O)NC[C@H](N)[C@@H](O)c1ccc(I)cc1 | 52.7 µM | 0.5 | – | – | 105 µM | –
CC(C)C[C@H](N)C(=O)NC[C@H](N)[C@@H](O)c1ccc([N+](=O)[O-])cc1 | 143 µM | 1.8 | – | – | 80.6 µM | –
CC(C)C[C@H](NC(=O)[C@H](N)Cc1ccccc1)C(=O)NC[C@H](N)[C@@H](O)c1ccc([N+](=O)[O-])cc1 | 106 µM | 1.4 | – | – | 74.7 µM | –
CC(C)C[C@H](NC(=O)[C@H](N)Cc1ccccc1)C(=O)NC[C@H](N)[C@@H](O)c1ccc(N)cc1 | 94 µM | 3 | – | – | 31.6 µM | –
Nc1ccc([C@H](O)[C@@H](N)CNC(=O)[C@@H](N)Cc2ccc(O)cc2)cc1 | 111 µM | 1 | – | – | 114 µM | –
N[C@H](Cc1ccccc1)C(=O)N[C@H](Cc1ccccc1)C(=O)NC[C@H](N)[C@@H](O)c1ccc(I)cc1 | 107 µM | < 0.1 | – | – | > 1000 µM | –
N[C@H](Cc1ccccc1)C(=O)NC[C@H](O)C(=O)NC[C@H](N)[C@@H](O)c1ccc([N+](=O)[O-])cc1 | 109 µM | 6.1 | 3150 µM | 616 µM | 17.6 µM | 7320 µM
Nc1ccc([C@H](O)[C@@H](N)CNC(=O)[C@@H](Cc2ccccc2)NC(=O)[C@H](N)Cc2ccccc2)cc1 | 40.4 µM | 1.3 | – | – | 30.6 µM | –
CC(C)C[C@H](N)C(=O)N[C@H](Cc1ccccc1)C(=O)NC[C@H](N)[C@@H](O)c1ccc(I)cc1 | 86.6 µM | 7.7 | – | – | 11.3 µM | –
NCCCC[C@H](N)C(=O)NC[C@H](N)[C@@H](O)c1ccc([N+](=O)[O-])cc1 | 84.3 µM | 1.7 | – | – | 50.1 µM | –
N[C@@H](CS)C(=O)NC[C@H](N)[C@@H](O)c1ccc([N+](=O)[O-])cc1 | 152 µM | 12.7 | 2320 µM | 248 µM | 12.4 µM | 4220 µM
NC[C@H](O)C(=O)NC[C@H](N)[C@@H](O)c1ccc([N+](=O)[O-])cc1 | 100 µM | – | – | – | 164 µM | –
Nc1ccc([C@H](O)[C@@H](N)CNC(=O)[C@H](N)Cc2ccccc2)cc1 | 149 µM | 1.1 | – | – | 141 µM | –
N[C@@H](Cc1ccc(O)cc1)C(=O)NC[C@H](N)[C@@H](O)c1ccc([N+](=O)[O-])cc1 | 61.3 µM | 1.6 | – | – | 39.2 µM | –
